Data on 39 variants can be found in the RNAGym collection of RNA variant scans (doi:10.1038/nmeth.2970).

The labels stand for the following.
B1: NELF-E aptamer (parent)
chain: CCCAACGACUGCCGAGCGAGAUUACGCUUGAGCGCCCCACUGAGGAUGCCCACGGGCGAUUGGGGCACGG

Broadly, the Kd is the constant that tells how readily two partners part at equilibrium.

This series covers variants of B1. As to the kind of experiment: HiTS-RAP. As to conditions: with NELF-E (Drosophila). The gist of the method:
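Aptamer DNA templates carrying a T7 promoter and ter site were sequenced on an Illumina GAIIx flowcell, then transcribed in situ by T7 RNA polymerase and halted by GST-Tus (30 minutes, 37°C). Clusters were imaged after 30-minute room-temperature equilibration with NELF-E-mOrange at 0.064 to 1000 nM in HEPES binding buffer, and only the first binding curve was used. Intensities were normalised to sequencing intensity and averaged per sequence. Kd came from weighted Hill fits, keeping fits with variance below 1,000,000.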
With CCCAACGACUGCCGAGCGAGAUUGCGCUUGAGCGCCCCACUGAGGAUGCCCACGGGCGAUAGGGGCACGG [A24G U61A], the dissociation constant Kd was determined as 34.7 nM. The result for CCCAACGACUGCCGAGCGAGAUUGCGCCUGAGCGCCCCACUGAGGAUGCCCACGGGCGAUUGGGGCACGG [A24G U28C] reads 12.3 nM; that for CCCAACGACUGCCGAGCGAGAUUGCGCAUGAGCGCCCCACUGAGGAUGCCCACGGGCGAUUGGGGCACGG [A24G U28A], 3.42 nM.

Turning to CCCAACGACUGCCGAGCGAGAUUGCGCGUGAGCGCCCCACUGAGGAUGCCCACGGGCGAUUGGGGCACGG [A24G U28G], the Kd was found to be 8.97 nM. The result for CCCAACGACUGCCGAGCGAGAUUGCGCUUGAGCGCGCCACUGAGGAUGCCCACGGGCGAUUGGGGCACGG [A24G C36G] reads 8.51 nM. On to CCCAACGACUGCCGAGCGAGAUUGCGCUUGAGCGCUCCACUGAGGAUGCCCACGGGCGAUUGGGGCACGG [A24G C36U], for which the dissociation constant (Kd) is 6.95 nM. Take CCCAACGACUGCCGAGCGAGAUUGCGCUUGAGCGCCCCACUGAGGAUGCCCACGGGCGAUUAGGGCACGG [A24G G62A]: the equilibrium dissociation constant (Kd) was determined as 26.1 nM. As to CCCAACGACUGCCGAGCGAGAUUUCGCUUGAGCGCCCCACUGAGGAUGCCCACGGGCGAUUGGGGCACGG [A24U], the dissociation constant (Kd) came out at 5.93 nM. Under CCCAACGACUGCCGAGCGAGAUUGCGCUUGAGCGCCCUACUGAGGAUGCCCACGGGCGAUUGGGGCACGG [A24G C38U] stands 8.33 nM. The result for CCCAACGACUGCCGAGCGAGAUUGCGCUUGAGCGCCCCACUGAGGGUGCCCACGGGCGAUUGGGGCACGG [A24G A46G] reads 11.5 nM; that for CCCAACGACUGCCGAGCGAGAUUGCGCUUGAGCGCCCCACUGAGGUUGCCCACGGGCGAUUGGGGCACGG [A24G A46U], 58.5 nM; that for CCCAACGACUGCCGAGCGAGAUUGCGCUGGAGCGCCCCACUGAGGAUGCCCACGGGCGAUUGGGGCACGG [A24G U29G], 5.84 nM.

CCCAACGACUGCCGAGCGAGAUUGCGCUCGAGCGCCCCACUGAGGAUGCCCACGGGCGAUUGGGGCACGG [A24G U29C]: the Kd was determined as 4.85 nM.

As to CCCAACGACUGCCGAGCGAGAUUGCGCUAGAGCGCCCCACUGAGGAUGCCCACGGGCGAUUGGGGCACGG [A24G U29A], the Kd is 4.42 nM.

With CCCAACGACUGCCGAGCGAGAUUGCGCUUGAGCGCCCCACUGAGGAAGCCCACGGGCGAUUGGGGCACGG [A24G U47A], the dissociation constant (Kd) worked out at 13 nM. Turning to CCCAACGACUGCCGAGCGAGAUUGCGCUUGAGCGCCCCACUGAGGAGGCCCACGGGCGAUUGGGGCACGG [A24G U47G], the dissociation constant Kd turned out to be 7.22 nM.

CCCAACGACUGCCGAGCGAGAUUGCGCUUGAGCGCCCCACUGAGGAUGCCCACGGGCGACUGGGGCACGG [A24G U60C]: the Kd is 12.8 nM. As to CCCAACGACUGCCGAGCGAGAUUGCGCUUGAGCGCCCCACUGAGGAUGCCCACGGACGAUUGGGGCACGG [A24G G56A], the Kd came out at 11.9 nM.

In the case of CCCAACGACUGCCGAGCGAGAUUGCGCUUGAGCGCCCCACUGAGGAUGCCCACGGUCGAUUGGGGCACGG [A24G G56U], the Kd came out at 8.45 nM. With CCCAACGACUGCCGAGCGAGAUUGCUCUUGAGCGCCCCACUGAGGAUGCCCACGGGCGAUUGGGGCACGG [A24G G26U], the Kd amounted to 6.2 nM. Turning to CCCAACGACUGCCGAGCGAGAUUGCACUUGAGCGCCCCACUGAGGAUGCCCACGGGCGAUUGGGGCACGG [A24G G26A], the dissociation constant (Kd) worked out at 5.08 nM. CCCAACGACUGCCGAGCGAGAUUGCGCUUGAGCGCCCCACUGAGGAUGCCCACGGGCGAUUGGGGUACGG [A24G C66U]: the Kd was 5.38 nM. Turning to CCCAACGACUGCCGAGCGAGAUUGCGCUUGAGCGCCCCACUGAGGAUACCCACGGGCGAUUGGGGCACGG [A24G G48A], the Kd was found to be 14.2 nM. For the variant CCCAACGACUGCCGAGCGAGAUUGCGCUUGAGCGCCCCACUGAGGAUGCCCACGGGCGAUUGGGGCGCGG [A24G A67G], the dissociation constant Kd was 6.13 nM. The result for CCCAACGACUGCCGAGCGAGAUUGCGCUUGAGCGCCCCACUGAGGAUGCCCACGGGCGAUUGGGGCUCGG [A24G A67U] reads 7.95 nM; that for CCCAACGACUGCCGAGCGAGAUUGCGCUUGAGCGCCCCACUGAGGAUGCCCACGGGCGAUUGUGGCACGG [A24G G63U], 11 nM; that for CCCAACGACUGCCGAGCGAGAUUGCGCUUGAGCGCCCCACUGAGGAUGCCCACGGGCGAUUGAGGCACGG [A24G G63A], 14.3 nM.

With CCCAACGACUGCCGAGCGAGAUUGCGCUUGAGCGCCGCACUGAGGAUGCCCACGGGCGAUUGGGGCACGG [A24G C37G], the Kd came to 7.93 nM.

Regarding CCCAACGACUGCCGAGCGAGAUUGCGCUUGAGCGCCACACUGAGGAUGCCCACGGGCGAUUGGGGCACGG [A24G C37A], the Kd stood at 10.1 nM. For the variant CCCAACGACUGCCGAGCGAGAUUGCGCUUGAGCGCCUCACUGAGGAUGCCCACGGGCGAUUGGGGCACGG [A24G C37U], the Kd was found to be 15.3 nM.

For the variant CCCAACGACUGCCGAGCGAGAUUGCGCUUUAGCGCCCCACUGAGGAUGCCCACGGGCGAUUGGGGCACGG [A24G G30U], the Kd came to 7.16 nM. Under CCCAACGACUGCCGAGCGAGAUUGCGCUUAAGCGCCCCACUGAGGAUGCCCACGGGCGAUUGGGGCACGG [A24G G30A] stands 5.17 nM; under CCCAACGACUGCCGAGCGAGAUUGCGCUUGAGCGCCCCACGGAGGAUGCCCACGGGCGAUUGGGGCACGG [A24G U41G], 5.63 nM. The result for CCCAACGACUGCCGAGCGAGAUUGCGCUUGAGCGCCCCACAGAGGAUGCCCACGGGCGAUUGGGGCACGG [A24G U41A] reads 92.9 nM. CCCAACGACUGCCGAGCGAGAUUAGCCUUGAGCGCCCCACUGAGGAUGCCCACGGGCGAUUGGGGCACGG [C25G G26C]: the equilibrium dissociation constant (Kd) came out at 6 nM. With CCCAACGACUGCCGAGCGAGAUUAGUCUUGAGCGCCCCACUGAGGAUGCCCACGGGCGAUUGGGGCACGG [C25G G26U], the Kd amounted to 5.3 nM. Consider CCCAACGACUGCCGAGCGAGAUUAUGCUUGAGCGCCCCACUGAGGAUGCCCACGGGCGAUUGGGGCACGG [C25U], for which the dissociation constant (Kd) amounted to 5.19 nM.

As to CCCAACGACUGCCGAGCGAGAUUAAGCUUGAGCGCCCCACUGAGGAUGCCCACGGGCGAUUGGGGCACGG [C25A], the Kd amounted to 4.89 nM. The result for CCCAACGACUGCCGAGCGAGAUUAGGCUUGAGCGCCCCACUGAGGAUGCCCACGGGCGAUUGGGGCACGG [C25G] reads 5.2 nM.
